Laboratory results taken from ChEMBL document CHEMBL4513216, “Probing the Open Global Health Chemical Diversity Library for Multistage-Active Starting Points for Next-Generation Antimalarials” (ACS Infect Dis, 2020).

Assay: Toxicity liver stage against HepG2, at 10uM
Assay type: cell-based
Set-up: test concentration 10 uM, cell line HepG2-A16-CD81EGFP
Conditions: human, HepG2-A16-CD81EGFP cells; read-out: INHIBITION
Summary of the method: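 Uninfected HepG2-A16-CD81EGFP cells, 3 × 10^3 per well, 1536-well, plated on prespotted compound at 10 μM final, parasite-free screening media added to match infected plates; puromycin 10 μM positive, DMSO 0.5% negative; run in parallel with 48 h PbLuc assay at 37 °C, 5% CO2; viability by CellTiter-Glo luminescence, normalized to controls.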

| Structure (SMILES) | cytotoxicity at 10 µM [%] |
| --- | --- |
| CCOCC1CN(CC2CCC2)Cc2nnn(CC3CC3)c21 (stereo not given) | 12.7 |
| COCc1cccc(C(=O)N(C)Cc2ncc(C)c(OC)c2C)c1 | -13.1 |
| O=c1[nH]c(-c2ccncc2)ncc1-c1ccnc(N2CCOCC2)n1 | -1.2 |
| CNC(=O)NC(=O)C(NCc1cccs1)c1ccccc1 (stereo not given) | 6.75 |
| O=C(Cc1cnc(-c2c(Cl)cccc2Cl)s1)N1CCOCC1 | 3.29 |
| Cc1ccc2c(c1)c(CNC(=O)C1CC(=O)N(CCN(C)C)C1)nn2C (stereo not given) | 1.66 |
| Cc1cc(C2CCC2)nc(NCC(C)(C)N2CCOCC2)n1 | 11.5 |
| Cc1ccc(C(C)NCc2cn(CCC(N)=O)c3ccccc23)cc1C (stereo not given) | -1.69 |
| CCCn1ncc2c(C(=O)Nc3cnn(CC)c3C)cc(C3CC3)nc21 | -0.842 |
| COc1cccc(CNC(=O)c2cccnc2N)c1 | 20.1 |
| Cn1cc(C(=O)N2CCO[C@@H]3CN(C4CCC4)C[C@@H]3C2)cn1 | 8.55 |
| O=C(c1ccc(Cn2cc(Br)cn2)cc1)N1CCCC1 | -7.86 |
| c1ccc(CN2C[C@H]3CCC[C@@]3(COCC3CC3)C2)nc1 | 1.55 |
| Cc1cc(C)cc(NC(=O)c2cnc(N3CCN(C)CC3)nc2C)c1 | -15.5 |
| CC(C)(O)CN1CCN(C(=O)c2cccnc2O)CC1 | -21.7 |
| Cn1cc(CN(C(=O)c2ccc(O)c(Cl)c2)C2CC2)cn1 | 5.17 |
| O=C(Nc1ccccc1)N1CCN(Cc2noc(C3CC3)n2)CC1 | 2.82 |
| Cc1cc(C)c(C(=O)NC(c2nnc3n2CCNCC3)C(C)C)c(C)c1 (stereo not given) | -7.01 |
| CN(C)C(=O)CNC(=O)CCn1ncc2c(Cl)cccc21 | -4.84 |
| Cc1noc(C)c1CN(C)C(=O)c1ccc(O)nc1 | -9.71 |
| Cc1nc(C)c(C(=O)N2CCc3nc4c(C)csc4c(=O)n3CC2)s1 | 4.11 |
| CC1CCN(CCNC(=O)C(C)n2cncn2)CC1 (stereo not given) | -9.12 |
| CCc1ccc(CNC(=O)CCc2nnc(-c3ccc(C)s3)o2)nc1 | -3.65 |
| Cc1nc(CN(C)C(=O)CN(C)C)nc2c1CCC(=O)N2CCC(C)C | -10.5 |
| O=C(CCC(=O)Nc1nnc(C2CCCCC2)s1)NCC1CCCO1 (stereo not given) | -7.7 |
| C[C@@H]1CN(Cc2ccoc2)C[C@]12CCN(CC(=O)N(C)C)C2=O | 2.11 |
| N#CC1(NC(=O)c2ccc(F)c(Br)c2)CCSC1 (stereo not given) | -7.08 |
| O=C(c1coc(-c2ccccc2)n1)N1CCCCC1 | 11.2 |

| Structure (SMILES) | cytotoxicity at 10 µM [%] |
| --- | --- |
| COCc1cncc2c1CCN(Cc1cnn(C)c1)C2 | -0.287 |
| Cc1ncc(CN(Cc2ccccn2)Cc2ccccc2Cl)n1C | -1.45 |
| CC(C)OCCCNC(=O)NCc1cccc(-n2ccnc2)c1 | 18.5 |
| O=C(CCn1cncn1)N1CCC2(CC1)[C@H](O)C[C@@H]2OCCO | -0.387 |
| Cc1ccc(N2CCCC(NCc3nc(C)c(C)o3)C2)nn1 (stereo not given) | -3.18 |
| CCNc1cc2c(nn1)CCN(C(=O)Cc1c(C)noc1C)C2 | -8.89 |
| CC(c1c(F)cccc1F)N1CCN(Cc2nccn2C)CC1 (stereo not given) | -13.6 |
| CC(C)c1nn(C)c(N(C)C)c1CNCc1cccc2cccnc12 | -11.2 |
| Cc1cccc(CN2C[C@@H]3OCCN(c4ccnc(N(C)C)n4)[C@@H]3C2)c1 | -94.9 |
| COc1ccc(C(=O)NC2CC2)c(OC2CCN(CC3CC3)CC2)c1 | -1.47 |
| Cc1nc[nH]c1-c1nccn1-c1ccc(C(N)=O)c(N2CCCC2)c1 | 6.23 |
| O=C(Nc1nc2c(s1)CNCC2)C1CC1 | -0.0154 |
| CN(CC(O)COc1ccc(C(F)(F)F)cc1)C(=O)Nc1nncs1 (stereo not given) | -11.1 |
| Cc1nccn1CC1CCCN1S(=O)(=O)Cc1cccc(F)c1 (stereo not given) | -15.8 |
| Cc1cc2ccncc2n1CC1(O)CCN(C(=O)c2cccnc2)CC1 | 4.18 |
| CCOC(=O)[C@H]1[C@@H](O)C(=O)N(C)C12CCN(S(=O)(=O)CC)CC2 | -6.06 |
| Cc1ccc(CN2CCn3c(CN4CCN(C)CC4)cnc3C2C)s1 (stereo not given) | 8.39 |
| CC(C)c1ncc(CN2C[C@@H](CN3CCCN(C)CC3)[C@@H](CO)C2)cn1 | -9.77 |
| CNC(=O)c1ccc(CNCc2ccc(SC)c(OC)c2)cc1 | 0.838 |
| CC(C)(CO)NCc1ccc(OCc2ccc3c(c2)OCCO3)cc1 | 4.12 |
| C[C@@H]1C[C@H]2CN(Cc3nccs3)C[C@H]2O1 | -1.22 |
| CS(=O)(=O)NCCCSCc1cccc2cccnc12 | 3.53 |
| CN(C)CCO[C@H]1C[C@@H](O)C12CCN(c1ncccc1Cl)CC2 | 5.37 |
| CCn1c(Cn2cncn2)nnc1C1CCN(Cc2ccccn2)CC1 | 9.78 |
| COCC(O)CN(C)c1cc(C(F)(F)F)nc(-c2cccnc2)n1 (stereo not given) | 7.02 |
| O=C(CCc1ccccn1)N1CCCN(C(=O)CC2CCCC2)CC1 | -0.546 |
| O=C(NC[C@]12COC[C@H]1CN(C1CCOCC1)C2)c1ccco1 | -3.99 |
